High-throughput results from PubChem.
This is a sample that favours compounds with a hit; in the whole collection about 2.5% have one here.
Insulin prom up: MIN6 insulin promoter up-regulation; MIN6 insulin promoter-GFP reporter, high-content imaging; hits give high values; z-score at 5 µM; actives 0.3% (n = 190,000);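 active means z-score above 3 at 5 µM with at least 500 cells counted in the well; inconclusive means wells under 500 cells, flagged as cytotoxic or low count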
NPY Y1 blocker: antagonists of human neuropeptide Y receptor Y1; HEK293-CNG Y1 cells, membrane potential fluorescence; NPY at EC95, then isoproterenol; AID 1040; actives 1% (n = 200,000); inhibition, % at 3.6 µM; P25929;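 active means inhibition above the campaign mean inhibition of all tested compounds plus 3 SD, cut at about 20% in these data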
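Material: HEK293 Y1/CNG channel cell line | Also added: NPY (25 nM), isoproterenol (1 µM), Ro 20-1724 (25 µM) | Compound: One concentration, 3.6 µM, in 0.4% DMSO | Schedule: 3 h dye uptake, 1 h room-temperature compound, 45 min post-isoproterenol | Signal: Membrane-potential fluorescent dye readout | Read-out: % inhibition of NPY effect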
NPY-Y2 antag: blocks the human neuropeptide Y Y2 receptor | P49146 | NPY-Y2 expressing cells, antagonist mode | inhibition, % at 2.7 µM | actives 0.99% (n = 140,000) | AID 793
Target sequence (P49146 whole entry, looked up): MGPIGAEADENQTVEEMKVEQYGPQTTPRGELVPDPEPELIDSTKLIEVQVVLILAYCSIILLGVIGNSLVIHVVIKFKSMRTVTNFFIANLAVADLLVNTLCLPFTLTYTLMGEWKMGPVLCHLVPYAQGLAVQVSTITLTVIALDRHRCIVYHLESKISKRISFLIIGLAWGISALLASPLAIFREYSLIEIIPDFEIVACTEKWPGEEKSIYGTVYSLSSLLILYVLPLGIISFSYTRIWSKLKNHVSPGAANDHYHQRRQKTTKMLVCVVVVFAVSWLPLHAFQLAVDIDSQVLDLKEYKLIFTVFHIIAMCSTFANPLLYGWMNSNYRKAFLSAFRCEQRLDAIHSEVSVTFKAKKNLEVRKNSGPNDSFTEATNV
NPY1 pot ag: potentiates or activates human NPY-Y1 receptor; P25929; NPY-Y1 expressing cells, potentiator/agonist activation; activation, % at 3.6 µM; actives 0.37% (n = 220,000); in the data active means activation above about 33%, passing the limit was not always enough;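 further: cells stimulated with NPY at EC10 then isoproterenol at EC100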
NPY2 pot ag: human NPY-Y2 potentiation or agonism, primary screen. cells expressing NPY-Y2, potentiator/agonist read-out. activation, % at 3.6 µM. AID 1359. actives 0.45% (n = 220,000); in the data active means activation above about 27%;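 further: cells stimulated with NPY near EC25 plus isoproterenol at EC100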
INS promoter inh: TRM-6 insulin promoter activity inhibition; TRM-6 cells (human fetal islet line), insulin promoter-eGFP reporter, imaging; reporter expression induced with tamoxifen; inhibition, % at 2 µM; actives 0.9% (n = 130,000); AID 1273;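 active means inhibition above the mean plus 3 SD, with well images judged a real hit on visual review, cut at about 60% in these data, passing the limit was not always enough; inconclusive means inhibition over the cutoff but images rejected on review; inactive means inhibition not above the cutoff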
NPY1 antag conf: confirmation of human neuropeptide Y receptor Y1 antagonists | inhibition, % at 3.6 µM | HEK293-CNG NPY-Y1, membrane potential fluorescence, cAMP; NPY challenge against isoproterenol-raised cAMP | AID 1254 | shares compounds with NPY Y1 blocker | actives 21% (n = 1,200); in the data active means inhibition above about 20%
NPY-Y2 antag ct: counter-screen for NPY-Y1 antagonists: human NPY-Y2 antagonism. shares compounds with NPY Y1 blocker. HEK293 NPY-Y2 CNG membrane potential fluorescence; cells given NPY, then isoproterenol. inhibition, % at 3.6 µM. actives 28% (n = 1,200). AID 1255
Numbers stand for hits; – = inactive; ? = inconclusive; · = not tested or not shown. Unless noted, no stated cut-off is given here; in the data, active means inhibition above about 17%; inactive means the rest.

SMILES	Insulin prom up	NPY Y1 blocker	NPY-Y2 antag	NPY1 pot ag	NPY2 pot ag	INS promoter inh	NPY1 antag conf	NPY-Y2 antag ct
COc1ccc2c(c1)c(C(O)CN1CCC(Cc3ccccc3)CC1)c(C)n2C (configuration not stated)	–	21	–	–	–	–	–	–
CC(NCc1ccc(-c2ccccc2)cc1)C(O)c1ccccc1 (configuration not stated)	–	20	–	–	–	–	–	29
Cc1ccc(C(O)(c2ccccc2)c2ccccc2C(C)N(C)C)c(C)c1 (configuration not stated)	–	25	–	–	–	·	21	32
CN(C)S(=O)(=O)c1cc(NC(=O)CN2CCCc3ccccc32)ccc1Cl	–	71.2	·	–	–	–	–	–
COc1ccc(OCC(=O)N/N=C/C=C/c2ccccc2)cc1	–	23	–	–	–	–	–	–
Cc1cccc(OCC(=O)O/N=C(\N)Cc2cccs2)c1	·	–	–	–	–	·	·	·
COc1cccc(C2=NOC(C(=O)NCc3ccccc3)C2)c1 (configuration not stated)	–	45	–	–	–	–	–	28
CN(C)CCNC(=O)COc1ccc(Cl)cc1Cl	–	–	–	–	–	–	·	·
Cc1oc2cc(O)ccc2c(=O)c1Oc1ccccc1	–	–	–	–	–	–	·	·
CCCOc1nc(SCCC)nc2c1cnn2-c1ccccc1	–	·	·	–	–	·	·	·
CCOC(=O)c1c(NC(=O)Cc2cccs2)sc(C)c1C	·	21.2	–	–	–	–	–	–
O=C(N/N=C/c1ccco1)c1ccc(OCc2ccccc2)cc1	–	·	·	–	–	·	·	·
O=C(CSc1nccc(=O)[nH]1)Nc1ccc(F)c([N+](=O)[O-])c1	–	–	–	–	–	–	·	·
CN(c1ccc(OCC(=O)NCc2cccnc2)cc1)S(=O)(=O)c1ccc(Cl)cc1	–	–	·	–	–	·	·	·
CN(C1CCCCC1)S(=O)(=O)Cc1ccccc1	–	25	–	–	–	·	–	–
COc1ccc(COc2cc(-c3cccc(OC)c3)nc3ccc(NC(=O)c4ccc(N(C)C)cc4)cc23)cc1	–	42.5	–	–	–	–	–	–
CCOC(=O)c1c(CSc2ccccc2)n(C)c2ccc(O)c(CN3CCOCC3)c12	–	38.5	·	–	–	·	30.2	–
C[n+]1c2n(c3ccccc31)N=C(c1cc(C(C)(C)C)c(O)c(C(C)(C)C)c1)CS2	?	64.8	·	–	–	–	48.3	38.9
Cc1c(Cl)cccc1NC(=S)N1CCc2ccccc2C1	–	–	·	–	–	·	·	·
O=C(NC1CCCCC1)C(c1ccncc1)N(Cc1ccc2c(c1)OCO2)C(=O)C(F)(F)F (configuration not stated)	·	21.3	–	–	–	–	–	–
Nn1c(COc2ccc(Cl)cc2)nc2ccccc2c1=O	–	–	–	–	–	–	·	·
Cc1cccc(C(=O)n2cnnc2N)c1	–	–	·	–	–	–	·	·
COc1ccc(N(C)S(=O)(=O)c2cccc(C(=O)NCC3CCCCC3)c2)cc1	–	26	·	–	–	–	21	–
O=C(NC1CCCC1)C(c1ccccc1F)N(C(=O)Cc1cccs1)c1ccc2c(c1)OCCO2 (configuration not stated)	–	20	–	–	–	–	–	–
COc1ccc(N/N=C(\C=N\O)C(=O)c2ccc(OC)cc2)cc1	–	32	–	–	–	–	–	–
SMILES	Insulin prom up	NPY Y1 blocker	NPY-Y2 antag	NPY1 pot ag	NPY2 pot ag	INS promoter inh	NPY1 antag conf	NPY-Y2 antag ct
COc1ccc(OCC(=O)OC2CCN(C)CC2)cc1	–	–	–	–	–	–	·	·
CC(NC(=O)C1CCCN1S(=O)(=O)c1ccc2c(c1)n(C)c(=O)c(=O)n2C)c1ccccc1 (configuration not stated)	–	·	·	–	–	·	·	·
CC12COC3(C(=O)Nc4ccc5ccccc5c4)CC1CCC32C (configuration not stated)	–	22.9	·	–	–	·	–	24.1
Cc1ccc(-c2noc(COc3ccccc3C)n2)cc1	–	22.3	–	–	–	–	–	–
CC(C)c1ccc2oc(-c3ccc(NC(=O)c4ncn[nH]4)cc3)nc2c1	–	–	–	–	–	–	·	·
Cc1sc(-c2ccccn2)nc1OC(=O)c1ccc(Cl)c(Cl)c1	–	–	–	–	–	–	·	·
Cc1cccc(C)c1NC(=O)CN(C)C(C)C(=O)Nc1ccccc1-c1ccccc1 (configuration not stated)	–	–	·	–	–	·	·	·
CCC1(C)Cc2ccccc2-c2[nH][nH]c(=O)c21 (configuration not stated)	–	55.0	·	–	–	·	–	–
COc1cc(/C=N/N(C)S(=O)(=O)c2ccc(C)cc2)cc([N+](=O)[O-])c1O	–	·	·	–	–	·	·	·
O=C(CSc1nnc(COc2ccccc2)n1Cc1ccco1)c1ccc(F)cc1	–	20.2	–	–	–	–	–	–
CCOc1cccc2sc(Cl)nc12	·	–	·	–	–	·	·	·
C/C(=N\Nc1nc2ccccc2s1)c1ccc(Br)s1	–	31	·	–	–	·	–	20
Cc1cc2cc(C)c(NCCNC(=O)c3cccs3)nc2cc1C	–	56.4	·	–	–	·	43.0	65.4
CCC1CCCCN1C(=O)Nc1cc(Cl)ccc1OC (configuration not stated)	–	–	·	–	–	–	·	·
Cc1cc2cc(C)c(NCCNC(=O)c3cccc(F)c3)nc2cc1C	–	39.7	·	–	–	·	28.3	–
CC(=O)Nc1sc(N/N=C\c2ccc(O)cc2)nc1-c1cccs1	–	·	·	–	–	·	·	·
COCCCNCCCCOc1ccc(C)cc1[N+](=O)[O-]	–	–	–	–	–	–	·	·
Cc1cc(C)c2c3c(sc2n1)C(c1cccc(F)c1)C(C#N)=C(N)O3 (configuration not stated)	–	–	–	–	–	–	·	·
N#CC(/C(=N/S(=O)(=O)c1cccs1)c1ccccc1)c1nc2ccccc2[nH]1 (configuration not stated)	–	22.6	–	–	–	–	21.0	25.6
COc1ccc(N2CCN(c3oc(-c4ccco4)nc3C#N)CC2)cc1	–	21.8	–	–	–	–	–	–
Cc1cc(Cl)nc2ccc(Cc3ccc4nc(Cl)cc(C)c4c3)cc12	–	·	·	–	–	·	·	·
CCOc1ccccc1NC(=O)CN(c1ccc(OC)cc1OC)S(=O)(=O)c1ccccc1[N+](=O)[O-]	·	–	·	–	–	–	·	·
S=c1[nH]nc(-c2cccc(Br)c2)o1	–	24	–	–	–	–	–	–
c1ccc(-c2cc3c(-n4cccc4)ncnc3o2)cc1	–	21.2	–	–	–	–	–	–
